Columns and labels:
[1] = system: Leishmania donovani; assay: Antileishmanial activity against Leishmania donovani MHOM/IN/95/9515 amastigote assessed as inhibition of parasite growth incubated for 72 hrs by resazurin staining based analysis; details: MHOM/IN/95/9515, 72 h
[2] = system: Leishmania major; assay: Antileishmanial activity against Leishmania major IR-173 promastigotes assessed as inhibition of parasite growth incubated for 48 hrs by resazurin staining based analysis; format: functional, organism-based; details: IR-173, 48 h
Outline: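 Logarithmic-phase promastigotes (1.25 × 10^6 cells per mL) grown in supplemented M199 with 10% FBS, pH 7.3–7.4, 26 °C. […] 48 h at 26 °C, then resazurin 24 h in the dark. Absorbance 570 minus 600 nm. IC50 by non-linear regression, mean ± SD of three biological replicates.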

[3] = system: Leishmania major; assay: Antileishmanial activity against Leishmania major IR-173 amastigote assessed as inhibition of parasite growth incubated for 72 hrs by resazurin staining based analysis; details: IR-173, 72 h
[4] = system: Leishmania donovani; assay: Antileishmanial activity against Leishmania donovani MHOM/IN/95/9515 promastigotes assessed as inhibition of parasite growth incubated for 48 hrs by resazurin staining based analysis; format: functional, organism-based; details: MHOM/IN/95/9515, 48 h
[5] = in vitro; details: monkey, Vero cells
[6] = system: THP-1; assay: cells; format: functional, cell-based; details: Homo sapiens, THP-1, 72 h
[7] = system: Trypanosoma cruzi; assay: Antitrypanosomal activity against Trypanosoma cruzi epimastigotes assessed as parasite growth inhibition incubated for 48 hrs by resazurin staining based analysis; format: functional, organism-based
[8] = system: Trypanosoma cruzi; assay: Antitrypanosomal activity against bloodstream Trypanosoma cruzi trypomastigotes infected in African green monkey Vero cells assessed as parasite growth inhibition incubated for 48 hrs by resazurin assay
[9] = in vitro; details: monkey, Vero cells; remark: listed apart in the source
[10] = Selectivity index, ratio of IC50 for cytotoxicity against African green monkey Vero cells assessed as inhibition of cell growth to IC50 for antitrypanosomal activity against Trypanosoma cruzi epimastigotes assessed as parasite growth inhibition; format: toxicity, cell-based; details: read-out: Ratio IC50
[11] = Selectivity index, ratio of IC50 for cytotoxicity against human THP-1 cells assessed as inhibition of cell growth to IC50 for antitrypanosomal activity against Trypanosoma cruzi trypomastigotes assessed as parasite growth inhibition; format: functional
[12] = Selectivity index, ratio of IC50 for cytotoxicity against African green monkey Vero cells assessed as inhibition of cell growth to IC50 for antitrypanosomal activity against Trypanosoma cruzi trypomastigotes assessed as parasite growth inhibition; format: toxicity, cell-based; details: read-out: Ratio IC50
[13] = system: Trypanosoma cruzi; assay: Selectivity index, ratio of IC50 for antitrypanosomal activity against Trypanosoma cruzi epimastigote assessed as parasite growth inhibition to IC50 for antitrypanosomal activity against Trypanosoma cruzi trypomastigotes assessed as parasite growth inhibition; format: functional
[14] = Selectivity index, ratio of IC50 for cytotoxicity against human THP-1 cells assessed as inhibition of cell growth to IC50 for antileishmanial activity against Leishmania donovani MHOM/IN/95/9515 amastigote assessed as inhibition of parasite growth; format: functional
[15] = system: Leishmania donovani; assay: Selectivity index, ratio of IC50 for antileishmanial activity against Leishmania donovani MHOM/IN/95/9515 promastigotes assessed as inhibition of parasite growth to IC50 for antileishmanial activity against Leishmania donovani MHOM/IN/95/9515 amastigote assessed as inhibition of parasite growth; format: functional
[16] = in vitro; details: monkey, Vero cells; remark: listed apart in the source
[17] = system: Leishmania major; assay: Selectivity index, ratio of IC50 for antileishmanial activity against Leishmania major IR-173 promastigotes assessed as inhibition of parasite growth to IC50 for antileishmanial activity against Leishmania major IR-173 amastigote assessed as inhibition of parasite growth; format: functional
[18] = in vitro; details: monkey, Vero cells; remark: listed apart in the source

O=C1OCCN1/N=C/c1ccc([N+](=O)[O-])o1 [FURAZOLIDONE]
IC50 [1]: 2.7 µM | IC50 [2]: 0.34 µM | IC50 [3]: 5.61 µM | IC50 [4]: 0.28 µM

O=[N+]([O-])c1ccc(/C=N/N=C/c2ccc(OCc3ccccc3)cc2)s1
selectivity ratio [5]: 23 | IC50 [2]: 4.39 µM | IC50 [3]: > 10 µM | IC50 [6]: > 100 µM

C(=N\N=C\c1ccco1)/c1ccc(OCc2ccccc2)cc1
IC50 [1]: > 10 µM | IC50 [2]: > 10 µM | IC50 [7]: > 10 µM | IC50 [3]: > 10 µM | IC50 [8]: > 10 µM | IC50 [4]: > 10 µM

O=[N+]([O-])c1ccc(/C=N/N=C/c2ccccc2)o1
selectivity ratio [9]: 11 | IC50 [1]: > 10 µM | selectivity ratio [5]: 14 | IC50 [2]: 1.19 µM | IC50 [7]: 7.66 µM | IC50 [3]: > 10 µM | IC50 [8]: 2.31 µM | IC50 [4]: 1.45 µM | selectivity ratio [10]: 2 | IC50 [6]: > 100 µM | Ratio IC50 [11]: 42 | selectivity ratio [12]: 7 | Ratio IC50 [13]: 3.32

O=[N+]([O-])c1ccc(/C=N/N=C/c2ccc([N+](=O)[O-])o2)cc1
selectivity ratio [9]: 17 | IC50 [1]: 0.53 µM | Ratio IC50 [14]: 32 | selectivity ratio [5]: 17 | IC50 [2]: 0.7 µM | IC50 [7]: 2.63 µM | IC50 [3]: 7.9 µM | IC50 [8]: 0.78 µM | IC50 [4]: 0.7 µM | Ratio IC50 [15]: 1.32 | selectivity ratio [10]: 4 | selectivity ratio [16]: 22 | IC50 [6]: 16.8 µM | Ratio IC50 [11]: 21 | Ratio IC50 [17]: 0.09 | selectivity ratio [18]: 1 | selectivity ratio [12]: 15 | Ratio IC50 [13]: 3.37

O=[N+]([O-])c1ccc(/C=N/N=C/c2ccc(Cl)cc2)o1
selectivity ratio [9]: 149 | IC50 [1]: > 10 µM | selectivity ratio [5]: 238 | IC50 [2]: 0.42 µM | IC50 [7]: 2.41 µM | IC50 [3]: 2.47 µM | IC50 [8]: 3.05 µM | IC50 [4]: 0.67 µM | selectivity ratio [10]: 41 | IC50 [6]: > 100 µM | Ratio IC50 [11]: 33 | Ratio IC50 [17]: 0.17 | selectivity ratio [18]: 40 | selectivity ratio [12]: 33 | Ratio IC50 [13]: 0.79

O=Cc1ccc([N+](=O)[O-])o1
IC50 [1]: 2.68 µM | Ratio IC50 [14]: 30 | selectivity ratio [5]: 2 | IC50 [2]: 7.94 µM | IC50 [7]: > 10 µM | IC50 [3]: 5.6 µM | IC50 [8]: > 10 µM | IC50 [4]: > 10 µM | IC50 [6]: 80.9 µM | Ratio IC50 [17]: 1.42 | selectivity ratio [18]: 3

O=[N+]([O-])c1ccc(/C=N/N=C/c2ccc(Br)cc2)o1
selectivity ratio [9]: 28 | IC50 [1]: 6.41 µM | Ratio IC50 [14]: 16 | selectivity ratio [5]: 133 | IC50 [2]: 0.75 µM | IC50 [7]: 46.1 µM | IC50 [3]: 0.63 µM | IC50 [8]: > 10 µM | IC50 [4]: 3.56 µM | Ratio IC50 [15]: 0.56 | selectivity ratio [10]: 2 | selectivity ratio [16]: 16 | IC50 [6]: > 100 µM | Ratio IC50 [17]: 1.19 | selectivity ratio [18]: 159

Cc1ccc(/C=N/N=C/c2ccc([N+](=O)[O-])o2)cc1
selectivity ratio [9]: 132 | IC50 [1]: > 10 µM | selectivity ratio [5]: 238 | IC50 [2]: 0.42 µM | IC50 [7]: 3.69 µM | IC50 [3]: > 10 µM | IC50 [8]: 4.04 µM | IC50 [4]: 0.76 µM | selectivity ratio [10]: 27 | IC50 [6]: > 100 µM | Ratio IC50 [11]: 25 | selectivity ratio [12]: 25 | Ratio IC50 [13]: 0.91

O=[N+]([O-])c1ccc(/C=N/N=C/c2ccc(OCc3ccccc3)cc2)o1
selectivity ratio [9]: 62 | IC50 [1]: 0.25 µM | Ratio IC50 [14]: 400 | selectivity ratio [5]: 222 | IC50 [2]: 0.45 µM | IC50 [7]: 95.2 µM | IC50 [3]: > 10 µM | IC50 [8]: > 10 µM | IC50 [4]: 1.61 µM | Ratio IC50 [15]: 6.44 | selectivity ratio [10]: 1 | selectivity ratio [16]: 400 | IC50 [6]: > 100 µM

O=C(Cn1ccnc1[N+](=O)[O-])NCc1ccccc1 [BENZNIDAZOLE]
IC50 [8]: 4.79 µM | IC50 [6]: > 100 µM | Ratio IC50 [11]: 21 | selectivity ratio [12]: 21

O=[N+]([O-])c1ccc(/C=N/N=C/c2ccccc2)s1
selectivity ratio [9]: 45 | IC50 [1]: 7.26 µM | Ratio IC50 [14]: 14 | selectivity ratio [5]: 29 | IC50 [2]: 1.43 µM | IC50 [7]: 9.21 µM | IC50 [3]: > 10 µM | IC50 [8]: 2.5 µM | IC50 [4]: 0.93 µM | Ratio IC50 [15]: 0.13 | selectivity ratio [10]: 5 | selectivity ratio [16]: 6 | IC50 [6]: > 100 µM | Ratio IC50 [11]: 40 | selectivity ratio [12]: 17 | Ratio IC50 [13]: 3.68

O=[N+]([O-])c1ccc(/C=N/N=C/c2ccc(O)cc2)s1
selectivity ratio [9]: 20 | IC50 [1]: 0.34 µM | Ratio IC50 [14]: 67 | selectivity ratio [5]: 15 | IC50 [2]: 2.22 µM | IC50 [7]: > 10 µM | IC50 [3]: > 10 µM | IC50 [8]: 3.04 µM | IC50 [4]: 1.66 µM | Ratio IC50 [15]: 4.88 | selectivity ratio [16]: 97 | IC50 [6]: 22.9 µM | Ratio IC50 [11]: 8 | selectivity ratio [12]: 11

O=Cc1ccc([N+](=O)[O-])s1
selectivity ratio [9]: 2 | IC50 [1]: > 10 µM | selectivity ratio [5]: 3 | IC50 [2]: 3.75 µM | IC50 [7]: > 10 µM | IC50 [3]: > 10 µM | IC50 [8]: 1.62 µM | IC50 [4]: 5.07 µM | IC50 [6]: 26.7 µM | Ratio IC50 [11]: 16 | selectivity ratio [12]: 8

O=[N+]([O-])c1ccc(/C=N/N=C/c2ccco2)cc1
IC50 [1]: > 10 µM | IC50 [2]: > 10 µM | IC50 [7]: > 10 µM | IC50 [3]: > 10 µM | IC50 [8]: > 10 µM | IC50 [4]: > 10 µM

O=[N+]([O-])c1ccc(/C=N/N=C/c2ccc(F)cc2)s1
selectivity ratio [9]: 50 | IC50 [1]: > 10 µM | selectivity ratio [5]: 26 | IC50 [2]: 3.79 µM | IC50 [7]: > 10 µM | IC50 [3]: > 10 µM | IC50 [8]: 6.56 µM | IC50 [4]: 2 µM | IC50 [6]: > 100 µM | Ratio IC50 [11]: 15 | selectivity ratio [12]: 15

COc1ccc(/C=N/N=C/c2ccc([N+](=O)[O-])o2)cc1
selectivity ratio [9]: 44 | IC50 [1]: 2.28 µM | Ratio IC50 [14]: 44 | selectivity ratio [5]: 57 | IC50 [2]: 0.89 µM | IC50 [7]: 4.92 µM | IC50 [3]: > 10 µM | IC50 [8]: 6.14 µM | IC50 [4]: 1.16 µM | Ratio IC50 [15]: 0.51 | selectivity ratio [10]: 10 | selectivity ratio [16]: 22 | IC50 [6]: > 100 µM | Ratio IC50 [11]: 16 | selectivity ratio [12]: 8 | Ratio IC50 [13]: 0.8

NC(=O)N/N=C/c1ccc([N+](=O)[O-])o1 [NITROFURAZONE]
selectivity ratio [9]: 54 | IC50 [1]: 1.69 µM | selectivity ratio [5]: 54 | IC50 [2]: 1.85 µM | IC50 [7]: 7.83 µM | IC50 [3]: > 10 µM | IC50 [8]: 2.23 µM | IC50 [4]: 1.85 µM | Ratio IC50 [15]: 1.09 | selectivity ratio [10]: 13 | selectivity ratio [16]: 59 | IC50 [6]: > 100 µM | Ratio IC50 [11]: 45 | selectivity ratio [12]: 45 | Ratio IC50 [13]: 3.5

O=[N+]([O-])c1ccc(/C=N/N=C/c2ccc(F)cc2)o1
selectivity ratio [9]: 40 | IC50 [1]: > 10 µM | selectivity ratio [5]: 65 | IC50 [2]: 0.73 µM | IC50 [7]: 3.56 µM | IC50 [3]: 3.69 µM | IC50 [8]: 1.95 µM | IC50 [4]: 1.18 µM | selectivity ratio [10]: 13 | IC50 [6]: 63.4 µM | Ratio IC50 [11]: 51 | Ratio IC50 [17]: 0.2 | selectivity ratio [18]: 13 | selectivity ratio [12]: 24 | Ratio IC50 [13]: 1.83

O=[N+]([O-])c1ccc(/C=N/N=C/c2ccc(O)cc2)o1
selectivity ratio [9]: 18 | IC50 [1]: 2.7 µM | Ratio IC50 [14]: 17 | selectivity ratio [5]: 29 | IC50 [2]: 0.64 µM | IC50 [7]: 7.3 µM | IC50 [3]: > 10 µM | IC50 [8]: 1.74 µM | IC50 [4]: 1.02 µM | Ratio IC50 [15]: 0.38 | selectivity ratio [10]: 3 | selectivity ratio [16]: 7 | IC50 [6]: 46.2 µM | Ratio IC50 [11]: 27 | selectivity ratio [12]: 11 | Ratio IC50 [13]: 4.2
